Several values for one entry are separate records, joined by “and”; a condition that tells them apart may be missing. Equal entries are not always repeated.
Key:
Format in all cases: functional, Rattus norvegicus, Hippocampus
[1] = Evaluation for reversing the inhibitory effects of Fumonisin B1(FB1) on accelerated axonal growth of hippocampal neurons.
Outline: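 E18 Wistar rat hippocampal neurons, trypsin-dissociated and plated at low density on poly-L-lysine cover slips over a glial monolayer in serum-free N2 MEM. At 48 h: bFGF 1 ng/mL plus FB1 10 μM (Hepes stock) with or without analogue 5 μM (ethanol, ≤1% final). At 51 h, fixed in glutaraldehyde and axonal branch points/cell counted by phase contrast. Values normalized to 48 h; mean ± SEM of three cultures, 50 cells per cover slip, two cover slips per treatment; p values reported.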

[2] = Inability to reverse inhibitory effect of D-threo-1-phenyl-2-decanoylamino-3-morpholino-1-propanol(PDMP) on accelerated axonal growth of hippocampal neurons, number of axonal branch points/ cell at 51 hour (P value)
Outline: (§1)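 Rat (E18 Wistar) hippocampal neurons cultured at low density over glia in serum-free N2 MEM. Treated at 48 h with bFGF 1 ng/mL, PDMP 50 μM final (Hepes stock) and with or without analogue 5 μM from ethanol (≤1% final). Axonal branch points/cell counted by phase contrast after glutaraldehyde fixation at 51 h and normalized to 48 h. Mean ± SEM of three cultures, 50 cells × two cover slips; p values vs bFGF or bFGF+PDMP.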

[3] = Inability to reverse inhibitory effect of D-threo-1-phenyl-2-decanoylamino-3-morpholino-1-propanol(PDMP) on accelerated axonal growth of hippocampal neurons (P value); outline: as §1

SMILES | No. of axonal points [1] | No. of axonal points [2] | No. of axonal points [3]
CCCCCCC/C=C/[C@@H](F)[C@H](CO)NC(=O)CCCCC | 1.39 | 1.12 | 
CCCCCCC/C=C/[C@H](F)[C@H](CO)NC(=O)CCCCC | 1.29 | 1.16 | 
CCCCCC(=O)N[C@@H](CO)[C@H](O)/C=C/c1ccc(C)cc1 | 1.46 |  | 
CCCCCc1ccc(/C=C/[C@@H](O)[C@H](CO)NC(C)=O)cc1 | 1.67 |  | 
CCCCCC(=O)N[C@@H](CO)[C@H](O)/C=C/c1ccc(F)cc1 | 1.5 |  | 
CCCCCCCCCCCCC/C=C/[C@@H](O)[C@H](CO)NC(=O)CCCCCNc1ccc([N+](=O)[O-])c2nonc12 | <1.66 and 1.46 | 0.86 and 1.08 | 
CCCCCCCCCCCCC/C=C/[C@H](O)[C@H](CO)NC(=O)CCCCCNc1ccc([N+](=O)[O-])c2nonc12 | <1.01 and <1.06 | 1.06 | 0.94
CCCCCC(=O)N[C@@H](CO)[C@H](O)/C=C/c1ccc(OC)cc1 | 1.35 |  | 
CCCCCC(=O)N[C@@H](CO)[C@H](O)/C=C/c1cccs1 | 1.38 | 1.04 | 
CCCCCc1ccc(/C=C/[C@@H](O)[C@H](CO)NC(=O)CCC)cc1 | 1.83 |  | 
CCCCCC(=O)N[C@@H](CO)[C@H](O)/C=C/c1ccc(CCCCC)cc1 | 1.54 |  | 
CCCCCCC/C=C/[C@@H](O)[C@H](CO)NC(=O)CCCCC | 1.43 |  | 
CCCCCCC/C=C/[C@H](O)[C@H](CO)NC(=O)CCCCC | 1.11 |  | 
CCCCCC(=O)N[C@@H](CO)[C@H](O)/C=C/c1ccccc1 | 2.09 | 0.92 | 

— ChEMBL document CHEMBL1133505, “Synthesis and biological evaluation of ceramide analogues with substituted aromatic rings or an allylic fluoride in the sphingoid moiety” (2000)
